MrgX1 antag – antagonists of human MrgX1 receptor; B-score at 10 µM; AID 588676; Q96LB2; MRGX1-HEK293 calcium flux, Fluo-4, BAM8-22 antagonism; stronger effect = lower value; 1.3% of 310,000 active;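 active = calcium-response B-score plate-corrected more than 3 library SD below zero, starting fluorescence within 5 deviations, no agonist response on first addition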;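 also: peak minus trough fluorescence over baseline after final BAM8-22 challenge near maximal dose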
Target sequence (Q96LB2 whole entry, looked up): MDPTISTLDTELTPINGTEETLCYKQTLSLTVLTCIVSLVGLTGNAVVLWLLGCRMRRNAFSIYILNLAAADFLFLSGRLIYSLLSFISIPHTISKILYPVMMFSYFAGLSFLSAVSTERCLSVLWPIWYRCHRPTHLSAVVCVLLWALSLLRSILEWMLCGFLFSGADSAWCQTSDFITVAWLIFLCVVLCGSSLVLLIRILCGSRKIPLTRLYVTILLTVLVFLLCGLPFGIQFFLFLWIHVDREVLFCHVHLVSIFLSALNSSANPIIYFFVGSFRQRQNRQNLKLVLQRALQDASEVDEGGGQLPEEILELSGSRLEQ
MrgX1 PAM – human MrgX1 positive allosteric modulation, primary screen. Q96LB2. MrgX1-HEK293, Fluo-4 calcium flux, FDSS; stronger effect = higher value. B-score at 10 µM. 0.63% of 310,000 active;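 active = plate-corrected calcium response at least 3 library SD above typical, normal starting fluorescence, not activating the receptor alone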;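 also: compound read alongside a low EC10 to EC30 dose of BAM8-22 agonist; peak minus trough fluorescence over baseline measured at the second addition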
RGS4 inh – inhibitors of human RGS4; HEK293 M3R/RGS4 inducible, Fluo-4 calcium flux; stronger effect = higher value; triggered by carbachol at its EC20; B-score at 10 µM; 0.45% of 310,000 active; AID 463165;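 active = B-score, a plate-corrected calcium signal, over three deviations above library mean, with baseline fluorescence within five deviations of library mean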;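 also: RGS4 expression induced by doxycycline in cells with stable M3 receptor; B-score is computed from the integrated fluorescence ratio over baseline after carbachol; higher B-score means a larger calcium signal and so more RGS4 inhibition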
Target sequence (P49798 whole entry, looked up): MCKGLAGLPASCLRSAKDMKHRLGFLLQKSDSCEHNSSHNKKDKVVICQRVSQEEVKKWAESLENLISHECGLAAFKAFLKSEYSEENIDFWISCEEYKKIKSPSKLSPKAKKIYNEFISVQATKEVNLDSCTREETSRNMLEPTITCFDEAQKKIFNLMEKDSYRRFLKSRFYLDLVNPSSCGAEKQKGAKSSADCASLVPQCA
MrgX1 agonist – agonists of human MrgX1 receptor. Q96LB2. 0.44% of 310,000 active. MrgX1-HEK293 cells, Fluo-4 calcium fluorescence, agonist mode; stronger effect = higher value. B-score at 10 µM;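 active = calcium response B-score plate-corrected fluorescence ratio at least 3 library SD, with starting fluorescence B-score inside 5 SD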
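Assay system: stable human MrgX1 HEK293 cell line. Quantity: 15,000 cells per well. Schedule: cells plated overnight, dye loaded 0.5 h 37 °C, 0.5 h room temperature. Detection: Fluo-4 NW calcium-flux fluorescence, kinetic read. Read-out basis: peak-minus-minimum fluorescence over baseline, converted to B scores. Control set: positive and negative control wells on each plate.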
RGS4 act – RGS4 potentiation or activation | HEK293 M3R/inducible RGS4, carbachol calcium flux Fluo4; stronger effect = lower value | B-score at 10 µM | 0.92% of 310,000 active;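 active = B-score of the integrated calcium signal more than 4 SD below the library mean, with starting fluorescence not abnormally high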;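 also: negative B-score means reduced calcium response which marks RGS4 activation or potentiation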
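test system = M3R-expressing HEK293 line, RGS4 induced by doxycycline | probe or stimulus = carbachol at ECmax as muscarinic agonist stimulus | timing = dye loading 30 min 37 °C, buffer rest 30 min RT | signal = calcium dye Fluo4 fluorescence | evaluation = B score from integrated fluorescence ratio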
RGS4 block valid – validation of RGS4 inhibitors; shares compounds with RGS4 inh; HEK293 M3R/RGS4, carbachol calcium Fluo-4 fluorescence; carbachol added at its EC20; 0 = buffer wells, 100 = carbachol control; calcium response, % at 10 µM; 65% of 1,700 active; AID 492999;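 active = duplicate-averaged calcium response above the buffer-only control mean plus 5 SD of those controls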;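 also: integrated fluorescence ratio F max minus min over baseline F0; higher response in RGS4-induced cells means RGS4 inhibition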
RGS4 uninduced – counter-screen for RGS4 inhibitors: effect in non-induced cells; shares compounds with RGS4 inh; HEK293 M3R non-induced, carbachol calcium Fluo-4; submaximal (EC20) carbachol stimulus; buffer wells 0%, carbachol control wells 100%; activity (percent), % at 10 µM; 20% of 1,900 active; call rule not given here;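 also: RGS4 induction absent so cells express M3R without RGS4; higher means more calcium signal and flags a non-specific hit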
M3R basal Ca ctr – signal in non-induced cells without carbachol, RGS4 inhibitor counter-screen. HEK293 M3R/RGS4 non-induced, Fluo-4 calcium, no carbachol; normalised: buffer wells 0%, carbachol wells 100%. 22% of 1,900 active. calcium response (agonist-mode artifact), % at 10 µM. shares compounds with RGS4 inh;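 active = duplicate-averaged calcium rise in uninduced cells above buffer wells' mean plus 5 SD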
MrgX1 ag confirm – confirmation of human MrgX1 receptor agonists; shares compounds with MrgX1 agonist; activation, % at 10 µM; AID 602412; 78% of 600 active; MrgX1-HEK293, Fluo-4 calcium fluorescence, FDSS;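 active = calcium signal rise, corrected for plate position, at least 3 library SD high, with starting brightness within 5 such deviations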
MrgX1 PAM conf – human MrgX1 positive allosteric modulation, re-confirmation; shares compounds with MrgX1 PAM; MrgX1-HEK293, Fluo-4 calcium fluorescence, FDSS; activation (ratio percentage), % at 10 µM; 13% of 1,200 active; AID 602413;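 active = ratio at least 3 SD above the weak peptide control, stable starting fluorescence, no direct agonism earlier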;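 also: compound followed by low BAM8-22 agonist challenge near EC20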
MrgX1 antag conf – confirmation of human MrgX1 receptor antagonists. MrgX1-HEK293, BAM8-22 calcium flux, Fluo-4; stronger effect = lower value. shares compounds with MrgX1 antag. 19% of 2,300 active. AID 602420. remaining BAM8-22 calcium response % of control (stronger effect = lower value), % at 10 µM;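 active = remaining agonist calcium response no higher than 100% minus 3 SD of agonist-only control wells, with starting fluorescence near control levels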;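 also: agonist BAM8-22 given at a near maximal EC90 to ECmax level; peak minus minimum fluorescence divided by baseline after agonist addition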
HEK293 Ca flux – activity in parental HEK293 cells lacking MrgX1. Fluo-4 calcium fluorescence, FDSS. AID 624111. 2% of 4,000 active. fluorescence ratio F(max-min)/F0 at 10 µM. shares compounds with MrgX1 antag;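 active = duplicate-averaged calcium fluorescence ratio at least three times the standard deviation of buffer wells, a nonspecific response in parental cells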
HEK293 Ca counter – activity in parental HEK293 cells without MrgX1. AID 624114. shares compounds with MrgX1 antag. parental HEK293 calcium flux, Fluo-4 fluorescence ratio; stronger effect = higher value. fluorescence ratio F(max-min)/F0 at 10 µM. 0.4% of 4,000 active;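 active = calcium fluorescence ratio, averaged over duplicates, at least 3 SD of the buffer-well ratio, meaning a nonspecific response in receptor-free cells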;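 also: untransfected parental HEK293 lacking MrgX1 used as counterscreen for MrgX1 allosteric activators; fluorescence change taken during the second addition on a kinetic imager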
HEK293 Ca cntr2 – activity in parental HEK293 cells lacking MrgX1 receptor; Fluo-4 calcium fluorescence (FDSS); stronger effect = higher value; 8.7% of 4,000 active; shares compounds with MrgX1 antag; fluorescence ratio F(max-min)/F0 at 10 µM;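 active = calcium fluorescence ratio at least three times the spread of buffer wells, meaning a non-specific response in parental cells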
Large screens that a line does not name were inactive (follow-up assays come after a bar, where shown). Compounds with a hit are over-represented: about 3.5% of the library has one in this group of screens.

Cc1ccc(Cl)cc1NC(=O)CC(O)(C(F)(F)F)C(F)(F)F	MrgX1 agonist 29 | MrgX1 ag confirm 196% | HEK293 Ca flux inactive | HEK293 Ca counter inactive | HEK293 Ca cntr2 47
Cc1cccc2sc(NNC(=O)c3ccc(S(=O)(=O)N4CCc5ccccc5C4)cc3)nc12	none | RGS4 uninduced inactive | M3R basal Ca ctr inactive
CCN1C(Nc2ccccc2)=NC[C@@H]1CC(C)C	none
Cc1c(NC(=O)CSc2ncccn2)c(=O)n(-c2ccccc2)n1C	none
Cc1[nH][nH]c(=O)c1C(c1ccc(-c2cccc(Cl)c2)o1)c1c(C)[nH][nH]c1=O	MrgX1 agonist 29 | MrgX1 ag confirm 198% | HEK293 Ca flux inactive | HEK293 Ca counter inactive | HEK293 Ca cntr2 56
Cc1ncc(CO)c2c1Oc1nc(-c3ccccc3)nc(SCC(=O)N3CCOCC3)c1C2	none
COc1cc(C2C(C#N)=C(N)Oc3cc(N(C)C)ccc32)cc2c1OCO2 (stereo unspecified)	MrgX1 agonist 93.6 | RGS4 block valid inactive | RGS4 uninduced inactive | M3R basal Ca ctr 108.5% | MrgX1 ag confirm 273.2% | HEK293 Ca flux inactive | HEK293 Ca counter inactive | HEK293 Ca cntr2 86.4
COC(=O)c1ccccc1NC(=S)NC(=O)c1ccc(C)cc1	MrgX1 agonist 37 | MrgX1 ag confirm inactive | HEK293 Ca flux inactive | HEK293 Ca counter inactive | HEK293 Ca cntr2 inactive
c1csc(C2Nc3cccc4cccc(c34)N2)c1	RGS4 inh 6.1 | RGS4 block valid inactive | RGS4 uninduced inactive | M3R basal Ca ctr inactive
Cc1sc2nc(CN(Cc3cccs3)C(=O)NC3CCCCC3)[nH]c(=O)c2c1C	none | RGS4 uninduced inactive | M3R basal Ca ctr inactive
Cc1cccc(CCNC(=O)c2cccc(NC3=NC4CS(=O)(=O)CC4S3)c2)c1 (stereo unspecified)	none
COc1ccc(-n2c(O)c(C=Nc3ccccc3)c3ccccc3c2=O)cc1	none
COC(=O)c1c(NC(=O)CC2SC(N)=NC2=O)sc2c1CCCC2 (stereo unspecified)	none
CN(C)/N=C/C=C1\CC/C(=C\c2ccc(F)c(F)c2)C1=O	none | RGS4 uninduced inactive | M3R basal Ca ctr 16%
COCCCNC(=S)N(CCCN(C)C)Cc1cc2cc3c(cc2[nH]c1=O)OCCO3	none | RGS4 block valid inactive | RGS4 uninduced inactive | M3R basal Ca ctr inactive
CNc1nc(Cl)c(SC)c(NCc2ccc(F)cc2)n1	none
CS(=O)(=O)c1ccc(C(=O)OCC(=O)c2ccc(Cl)s2)cc1	none
CC(=O)Nc1cccc(OC(=O)c2ccoc2C)c1	MrgX1 agonist 33 | MrgX1 ag confirm 128% | HEK293 Ca flux inactive | HEK293 Ca counter inactive | HEK293 Ca cntr2 46
Cn1c2ccccc2c(=O)c2c(=O)n(C3CCCCC3)c(-c3ccco3)nc21	MrgX1 agonist 91 | MrgX1 ag confirm 589% | HEK293 Ca flux inactive | HEK293 Ca counter inactive | HEK293 Ca cntr2 113
COC(=O)c1c(C)c(OC(=O)c2c(C)cc(O)c(C=O)c2O)cc(C)c1O	none
CC(=O)Nc1cccc(NC(=O)CSc2ncc(C(=O)Nc3ccc(F)cc3)c(=O)n2C)c1	none | RGS4 block valid inactive | RGS4 uninduced inactive | M3R basal Ca ctr inactive
O=C(O)c1ccc(N/N=C/c2cn(Cc3ccc(F)cc3)c3ccccc23)cc1	none
CC(C)CN(C(=O)C1CCCO1)C1CCS(=O)(=O)C1 (stereo unspecified)	none
Cc1cc2nc(CS)[nH]c2cc1C	RGS4 inh 5.92 | RGS4 block valid 28.0% | RGS4 uninduced inactive | M3R basal Ca ctr inactive
CCOC(=O)[C@@H]1[C@H]2COc3ccccc3[C@@H]2N2C(=O)N(c3ccc(Cl)cc3)C(=O)[C@@]12C	MrgX1 antag -8.06 | RGS4 block valid inactive | RGS4 uninduced inactive | M3R basal Ca ctr inactive | MrgX1 antag conf inactive | HEK293 Ca flux inactive | HEK293 Ca counter inactive | HEK293 Ca cntr2 inactive
COc1ccc(CN(C)C(=O)c2[nH]c(C)c(C(C)=O)c2C)c(OC)c1OC	none
Cc1ccc(/C=N/N2CCN(Cc3ccc(C)cc3)CC2)cc1	none | RGS4 block valid inactive | RGS4 uninduced inactive | M3R basal Ca ctr inactive
Cc1nn2c(N3CCOCC3)cc(C(C)(C)C)nc2c1-c1ccc(Cl)cc1	none (no result: MrgX1 antag, MrgX1 PAM, MrgX1 agonist)
CCc1nnc(NS(=O)(=O)c2ccc(N=Cc3c(C)[nH]n(-c4ccc(C)c(C)c4)c3=O)cc2)s1	none | RGS4 block valid inactive | RGS4 uninduced inactive | M3R basal Ca ctr inactive
N#CC1(Nc2cccc(Br)c2)C(=O)Nc2ccccc21 (stereo unspecified)	RGS4 inh 10.3, MrgX1 agonist 53.8 | RGS4 block valid 44.5% | RGS4 uninduced 29.5% | M3R basal Ca ctr 76.5% | MrgX1 ag confirm 194.8% | HEK293 Ca flux inactive | HEK293 Ca counter inactive | HEK293 Ca cntr2 48.8

High-throughput results: PubChem BioAssay, Johns Hopkins Ion Channel Center
